FXN GAA850 act: activators of GAA850 frataxin (FXN) promoter. HEK293 lucGAA850 FXN promoter luciferase reporter, 24 h; percent of 10 µM SAHA response. activation, % at 6 µM. 360,000 tested, 0.56% active;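 active means activation above the average of all compounds screened plus 3 SD, cutoff fixed separately per campaign, cut at about 7.5% in these data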;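 further: 0% = DMSO wells and 100% = 10 µM SAHA wells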
NR2E3 ag-1: activates human photoreceptor nuclear receptor NR2E3; Q9Y5X4; GST-NR2E3/biotin-RetCOR TR-FRET, 1536-well; inhibition of corepressor binding, % at 4.78 µM; 320,000 tested, 0.12% active; AID 2300;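 active means percent inhibition above the cutoff of mean plus 3 SD of all tested compounds, set per screening campaign, cut at about 20% in these data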;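 further: 0% = DMSO wells and 100% = biotin wells as full block of FRET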
Target sequence (Q9Y5X4 whole entry, looked up): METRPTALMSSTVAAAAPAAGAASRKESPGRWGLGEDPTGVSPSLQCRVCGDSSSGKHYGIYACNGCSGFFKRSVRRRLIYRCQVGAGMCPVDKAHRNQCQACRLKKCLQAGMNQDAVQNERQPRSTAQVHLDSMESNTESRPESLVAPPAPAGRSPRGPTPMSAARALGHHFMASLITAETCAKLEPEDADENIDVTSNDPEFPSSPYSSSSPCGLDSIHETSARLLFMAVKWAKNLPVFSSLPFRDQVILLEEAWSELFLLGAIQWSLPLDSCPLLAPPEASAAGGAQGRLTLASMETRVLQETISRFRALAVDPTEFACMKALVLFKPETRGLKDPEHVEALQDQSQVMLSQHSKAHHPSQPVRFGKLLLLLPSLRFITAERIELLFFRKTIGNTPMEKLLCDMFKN
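Format: 1536-well format; test system: GST-NR2E3 and biotin-RetCOR proteins; read-out basis: percent inhibition of TR-FRET ratio; timing: 5 h incubation at 4 °C; detection: time-resolved FRET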
T cell modulator: T cell immune modulators affecting CD8 T cell-vesicle binding; 330,000 tested, 0.068% active; response (vesicle binding), % at 7 µM; AID 2052; 2C CD8+ T cell-vesicle binding, flow cytometry; hits give low values;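 active means response, share of CD8 T cells binding vesicles, and their 90th percentile fluorescence all below set limits, cut at about 80% in these data, passing the limit was not always enough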;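 further: values below 100% mean blocked vesicle binding to the CD8+ T cells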
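Read-out – percent CD8+ FL2 mean versus row control · System – murine 2C transgenic CD8+ T lymphocytes · Times – 1.5 h cell–vesicle binding at 37 °C, then 20 min icy labelling · Control set – naked vesicles low, QL9 vesicles with vehicle high · Detection – cytometric PE anti-B7-1 and Alexa647 anti-CD8 signals after 1% paraformaldehyde fixation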
Myeloid diff MLP: promotes myeloid progenitor differentiation. ER-HoxA9 myeloid progenitors, lysozyme-GFP differentiation, flow cytometry. calls only at 10 µM. 360,000 tested, 1% active;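 active means normalized GFP-positive differentiation at or above the plate's own cutoff, the solvent-only control mean plus 3 SD; inconclusive means no clear call, values can overlap the other calls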;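 further: cells exposed to compound for four days before flow analysis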
NR2E3 ag-2: agonists of human NR2E3 nuclear receptor. Q9Y5X4. CHO-S Gal4-NCOR/VP16-NR2E3 two-hybrid, luciferase. inhibition of corepressor binding, % at 3.98 µM. 360,000 tested, 0.35% active. AID 602229;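 active means inhibition above the mean of all tested compounds plus 3 SD, cut at about 70% in these data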;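 further: 0% = DMSO with NR2E3 transfected cells and 100% = cells lacking NR2E3 construct; higher means lower luciferase signal from less NR2E3 corepressor binding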
NR2E3 ag confirm: NR2E3 agonism confirmed in two-hybrid assay. CHO-S mammalian two-hybrid NR2E3-NCOR, luciferase luminescence. shares compounds with NR2E3 ag-2. 2,300 tested, 51% active. inhibition, % at 3.98 µM;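 active means average inhibition above a cutoff equal to the mean inhibition of all tested compounds plus one SD, cut at about 70% in these data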;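 further: 0% = DMSO in NR2E3 cells and 100% = DMSO in cells lacking NR2E3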
GAL4-VP16 luc: reduces GAL4-VP16 reporter signal in NR2E3 counterscreen; 2,300 tested, 29% active; CHO-S GAL4-VP16 luciferase reporter, luminescence; inhibition, % at 3.98 µM; shares compounds with NR2E3 ag-2;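 active means mean inhibition above a cutoff equal to the average over all tested compounds plus one standard deviation, cut at about 70% in these data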;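 further: luciferase from a UAS reporter driven by GAL4-VP16 transactivation; 0% = DMSO with VP16-transfected cells and 100% = DMSO with cells lacking VP16; higher means less reporter light so more repression of VP16 activity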
Starred values were filed as active, the others as inactive; i = inactive; ? = inconclusive; . = no result given; + = active, no number. Hits are enriched below; roughly 2% of the tested compounds scored in any of these assays.

SMILES	FXN GAA850 act	NR2E3 ag-1	T cell modulator	Myeloid diff MLP	NR2E3 ag-2	NR2E3 ag confirm	GAL4-VP16 luc
Cc1cc(NC(=O)CSc2nc3c(sc4ccccc43)c(=O)n2CCCN2CCOCC2)n[nH]1	-3.4	1.8	396.6	i	72.3*	96.2*	19.7
NNC(=O)c1cnn(Cc2ccccc2)c1N	-0.6	2.8	161.3	.	56.6	-16.5	0.8
Cc1nc(SCC(=O)Nc2nc3ccccc3s2)c(C#N)c(C)c1C	-16.2	-0.5	119.0	i	92.8*	84.5*	81.1*
COc1ccc(C(=O)/C=C/c2ccccc2)c(OC)c1	0.1	3.0	319.1	i	-71.4	.	.
COc1ccc(S(=O)(=O)N(C)C[C@H]2Oc3ccc(NC(=O)Nc4c(C)noc4C)cc3C(=O)N([C@H](C)CO)C[C@@H]2C)cc1	-1.1	.	276.3	i	-13.3	.	.
Cc1cc(S(=O)(=O)NCCC2=CCCCC2)ccc1Br	0.9	-3.3	i	i	-2.3	.	.
Cc1c(C(=O)Nc2ccc(OC(F)(F)F)cc2)sc2nc3n(c(=O)c12)CCC3	0.7	0.6	470.5	i	77.2*	87.6*	66.6
Cn1c(=O)c(C#N)c(-c2ccc(F)cc2)c2cc(C(=O)c3cc(Cl)cc(Cl)c3O)cnc21	-2.8	-1.4	452.9	i	93.8*	100.3*	94.2*
CC1=CC(C)(C)N(C(=O)CNC2CCCC2)c2cc(C)ccc21	-1.2	-3.1	446.4	i	-20.3	.	.
CCCCN1C(=O)N(C)C2NC(=O)NC21 (configuration not stated)	1.4	8.7	221.3	i	-7.8	.	.
Cc1nc2ccc(NS(=O)(=O)c3cccc([N+](=O)[O-])c3)cc2s1	-2.1	.	262.6	i	62.8	85.3*	72.3*
O=C(/C=C/[C@H]1O[C@@H](n2ccc(=O)[nH]c2=O)[C@H](O)[C@@H]1O)NC1CCN(Cc2ccccc2)C1 (some centres not stated)	.	.	.	i	8.1	.	.
CCOc1cc(/C=N/Nc2nc(C)cc(=O)[nH]2)ccc1O	0.9	-3.7	261.5	i	-25.7	.	.
CC(=O)N1c2ccc(S(=O)(=O)N3CCC(C(=O)N4CCN(c5ccc(Cl)cc5)CC4)CC3)cc2CC1C (configuration not stated)	-1.6	2.1	94.3	i	64.8	77.2*	68.1
Cc1ccc(C(=O)N2CCCC(Nc3ccc(F)cc3)C2)cc1C (configuration not stated)	0.9	-2.8	474.4	i	1.2	.	.
COc1cc(SC)ccc1C(=O)Nc1ccc(Br)cn1	-9.0	1.9	406.9	i	-70.8	.	.
CN1C[C@@H]2[C@@H]3C(=O)N(C)C(=O)[C@@H]3[C@](Cc3ccccc3)(C1=O)N2C(=O)c1ccc(F)cc1	0.6	.	.	i	-15.0	.	.
Cn1ccc2c(-c3ccc4[nH]ccc4c3)cc3c(c21)C1CCC3O1 (configuration not stated)	.	.	.	i	-8.3	.	.
COCCCNc1nc2c(-c3cccc(C)c3)nnn2c2ccccc12	-1.4	-2.6	293.1	i	-29.9	.	.
Cc1ccc2nc(N3C(=O)CNC3=S)sc2c1	3.8	5.3	258.5	i	48.7	-172.0	-190.2
O=C(Nc1ccccc1)c1cc(C2CCCCN2C(=O)OCCF)on1 (configuration not stated)	3.1	.	.	i	-43.9	.	.
COc1ccc(CC(=O)Nc2cccc(S(=O)(=O)N3CCCCCC3)c2)cc1OC	-4.7	-2.8	584.7	+	79.6*	89.7*	77.3*
COCCC1CCCCN1C(=O)c1cc(COc2ccc(C)nc2)on1 (configuration not stated)	1.4	0.1	i	i	26.5	.	.
O=C(O)c1ccc(S(=O)(=O)/N=C2\C=C(Nc3ccccc3F)C(=O)c3ccccc32)cc1	-5.5	8.7	i	i	104.4*	100.4*	46.8
COc1nc(Nc2ccccc2F)nc(OC)n1	5.5	0.6	523.1	i	8.0	.	.
SMILES	FXN GAA850 act	NR2E3 ag-1	T cell modulator	Myeloid diff MLP	NR2E3 ag-2	NR2E3 ag confirm	GAL4-VP16 luc
O=C1N(c2ccccc2)C[C@@H]2C[C@@H](c3cc4ccccc4o3)N3CCC[C@@]123	-14.4	.	.	?	77.8*	98.6*	85.0*
Cc1nnnn1/C(=C\c1ccccc1)C(=O)OCC(=O)Nc1cccc(S(=O)(=O)N(C)C)c1	0.1	5.7	457.8	i	38.7	.	.
Cn1nc(-c2ccc(C(=O)NC3CCCCC3)cc2)c2ccccc2c1=O	0.6	4.0	193.9	i	10.4	.	.
COc1ccc(-[n+]2c(C)cc(/C=C3\Sc4ccccc4N3C)cc2C)cc1	-10.9	-7.7	i	.	92.5*	98.6*	92.4*
O=C(Nc1nc(-c2ccccc2)cs1)c1ccccc1NS(=O)(=O)c1ccc(F)cc1	-7.8	3.9	188.9	i	95.3*	99.0*	85.3*
CCN(CC(=O)Nc1cccc(OC)c1)c1ncnc2sc(C)c(C)c12	-1.6	-0.6	448.6	i	71.2*	88.0*	71.0*
Cc1ccc(NC(=S)NNc2ncc(C(F)(F)F)cc2Cl)c(C)c1	-3.5	0.0	259.5	i	17.1	.	.
Cc1oc(-c2ccccc2F)nc1CS(=O)(=O)CC(=O)NC1CCCC1	0.8	0.6	351.0	i	-4.6	.	.
Cc1ccc(NC(=O)C(c2ccccc2)c2ccccc2)c(O)c1	-1.9	3.4	162.2	.	10.5	.	.
Cc1ccc(CN2CC(C(=O)Nc3ncc(C)s3)CC2=O)cc1 (configuration not stated)	2.0	.	.	i	83.0*	82.8*	17.3
O=C(Cc1ccc(Br)cc1)Nc1ncc([N+](=O)[O-])s1	2.5	0.9	412.8	i	71.6*	96.5*	60.3
CC(c1ccccc1)c1nnc(N)s1 (configuration not stated)	0.0	2.5	506.9	i	58.6	9.6	8.8
COc1ccc(OC)c(C2C3=C(COC3=O)Nc3cc4c(cc32)OCO4)c1 (configuration not stated)	2.5	-0.4	385.2	?	59.1	7.2	17.5
Cc1ccc(S(=O)(=O)Nc2ccc3nc(C)sc3c2)c(C)c1	-0.4	-0.2	243.4	i	67.3	72.0*	64.4
COc1ccc2c(c1)[nH]c1c(N3CCN(Cc4ccc5c(c4)OCO5)CC3)ncnc12	0.0	1.9	240.5	i	92.3*	96.8*	85.7*
CC1=C(C(=O)N(C(C)C)C(C)C)CC(CC(=O)NCc2cccc3ccccc23)C(=O)N1CCC1=CCCCC1 (configuration not stated)	.	.	.	i	-9.2	.	.
CCOc1cc(/C=N/Nc2cc(C)nc(-n3nc(C)cc3C)n2)ccc1O	-7.7	0.2	582.9	i	90.5*	2.8	-10.8

From PubChem
